Test results: ChEMBL document CHEMBL1135414, “Structure-activity relationships at human and rat A2B adenosine receptors of xanthine derivatives substituted at the 1-, 3-, 7-, and 8-positions” (J Med Chem, 2002)

Legend:
[1] = target: T1, Adenosine receptor A2b (Homo sapiens, UniProt P29275); assay: Binding affinity at human Adenosine A2B receptor expressed in HEK293 cells, using [125I]ABOPX as radioligand; assay type: cell-based
T1 sequence (P29275 whole entry): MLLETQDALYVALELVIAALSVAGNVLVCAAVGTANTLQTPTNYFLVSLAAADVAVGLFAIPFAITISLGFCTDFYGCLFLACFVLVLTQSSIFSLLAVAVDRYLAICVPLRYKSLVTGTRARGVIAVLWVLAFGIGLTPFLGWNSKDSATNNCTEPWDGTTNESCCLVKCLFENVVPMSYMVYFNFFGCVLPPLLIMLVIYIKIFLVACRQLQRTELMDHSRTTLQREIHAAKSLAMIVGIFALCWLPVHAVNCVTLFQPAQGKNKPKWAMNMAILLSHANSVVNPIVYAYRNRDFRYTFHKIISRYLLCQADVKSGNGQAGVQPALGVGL

[2] = species: Rattus norvegicus; assay: Relative affinities for rat Adenosine A1 and Adenosine A2B receptors
[3] = target: T2, Adenosine receptor A2b (Rattus norvegicus, UniProt P29276); assay: Inhibition of […] binding to rat Adenosine A2B receptor expressed in HEK cells; assay type: cell-based, HEK293
T2 sequence (P29276 whole entry): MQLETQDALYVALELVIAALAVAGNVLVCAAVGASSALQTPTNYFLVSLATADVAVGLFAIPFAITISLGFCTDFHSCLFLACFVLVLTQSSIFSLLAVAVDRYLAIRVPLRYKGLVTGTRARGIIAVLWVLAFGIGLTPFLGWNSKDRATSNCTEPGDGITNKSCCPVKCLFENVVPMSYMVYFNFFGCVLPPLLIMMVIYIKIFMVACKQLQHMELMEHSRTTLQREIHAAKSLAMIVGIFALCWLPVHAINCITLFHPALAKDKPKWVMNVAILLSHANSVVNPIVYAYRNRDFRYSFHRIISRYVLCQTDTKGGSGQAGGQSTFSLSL

[4] = species: Rattus norvegicus; assay: Relative affinities for rat Adenosine A2A and Adenosine A2B receptors
[5] = target: T3, Adenosine receptor A1 (Rattus norvegicus, UniProt P25099); assay: Binding affinity of specific [3H]R-PIA binding to rat Adenosine A1 receptor in HEK293 cells; assay type: cell-based
T3 sequence (P25099 whole entry): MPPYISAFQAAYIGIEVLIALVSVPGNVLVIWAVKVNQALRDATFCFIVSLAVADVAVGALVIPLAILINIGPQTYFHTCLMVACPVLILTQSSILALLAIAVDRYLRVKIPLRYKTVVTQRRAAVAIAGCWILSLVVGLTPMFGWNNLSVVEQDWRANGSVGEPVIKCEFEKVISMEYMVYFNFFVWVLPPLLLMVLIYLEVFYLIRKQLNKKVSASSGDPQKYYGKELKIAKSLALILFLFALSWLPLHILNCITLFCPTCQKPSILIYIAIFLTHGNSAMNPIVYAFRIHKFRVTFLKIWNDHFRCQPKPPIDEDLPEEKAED

[6] = target: Adenosine receptor A2a (Rattus norvegicus, UniProt P30543); assay: Binding affinity at rat Adenosine A2A receptor by [3H]-CGS- 21680 displacement.
[7] = target: Adenosine receptor A2a (Rattus norvegicus) (UniProt P30543); assay: Displacement of [3H]-CGS- 21680 from Adenosine A2A receptor of rat striatal membranes; assay type: cell membranes; parameters: concentration or dose not given beside the values; details: Membrane
Summary of the method: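 Competition of specific [3H]CGS 21680 binding in rat striatal membranes, reported as Ki ± SEM or as percent displacement at the stated concentration; n = 3–5.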

[8] = target: T4, Adenosine receptor A3 (Homo sapiens, UniProt P0DMS8); assay: Inhibition of [125I]I-AB-MECA binding to human Adenosine A3 receptor
T4 sequence (P0DMS8 whole entry): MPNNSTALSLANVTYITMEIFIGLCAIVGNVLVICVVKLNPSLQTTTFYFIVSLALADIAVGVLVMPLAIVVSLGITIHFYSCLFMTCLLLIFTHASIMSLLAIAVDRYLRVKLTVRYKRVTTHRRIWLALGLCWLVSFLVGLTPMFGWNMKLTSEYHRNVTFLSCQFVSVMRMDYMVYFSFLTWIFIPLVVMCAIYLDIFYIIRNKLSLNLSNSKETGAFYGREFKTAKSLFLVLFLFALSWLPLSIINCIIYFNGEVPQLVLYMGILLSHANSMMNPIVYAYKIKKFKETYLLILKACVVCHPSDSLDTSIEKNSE

Sequence of Adenosine receptor A2a (P30543 whole entry): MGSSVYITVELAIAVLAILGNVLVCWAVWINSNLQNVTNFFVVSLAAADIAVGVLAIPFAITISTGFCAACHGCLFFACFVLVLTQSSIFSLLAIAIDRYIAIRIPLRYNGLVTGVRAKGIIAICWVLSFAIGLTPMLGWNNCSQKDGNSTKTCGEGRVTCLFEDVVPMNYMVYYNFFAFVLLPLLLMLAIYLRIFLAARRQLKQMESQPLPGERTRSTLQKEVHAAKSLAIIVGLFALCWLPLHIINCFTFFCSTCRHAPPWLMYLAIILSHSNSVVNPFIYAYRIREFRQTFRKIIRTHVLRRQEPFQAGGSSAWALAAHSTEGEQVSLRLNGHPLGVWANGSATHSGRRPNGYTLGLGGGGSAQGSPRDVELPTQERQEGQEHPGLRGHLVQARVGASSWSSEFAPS
Sequence of Adenosine receptor A2a (Rattus norvegicus) (P30543 whole entry): as above

Row | Compound | Ki [1] [nM] | Ki [5] [nM] | further results
1 | Cn1c(=O)c2[nH]c(-c3ccc([N+](=O)[O-])cc3)nc2n(C)c1=O | 6940 | – | –
2 | CCCCCCn1c(=O)c2nc[nH]c2n(CCCCCC)c1=O | 7580 | – | –
3 | CCCn1c(=O)c2[nH]c(-c3ccc(OCC(=O)Nc4ccc(C#N)cc4)cc3)nc2n(CCC)c1=O | – | – | Ratio [2]: 1.3; Ki [3]: 12.8 nM; Ratio [4]: 48
4 | C=CCn1c(=O)c2[nH]c(-c3ccccc3)nc2n(C)c1=O | 37 | 302 | Ratio [2]: 1.7; Ki [6]: 1920 nM; Ki [3]: 174 nM; Ratio [4]: 11
5 | Cn1c(=O)c2c(ncn2CC#N)n(C)c1=O | 14500 | – | –
6 | C#CCn1cnc2c1c(=O)n(C)c(=O)n2C | 9460 | – | –
7 | CCCn1c(=O)c2nc(-c3cnccn3)[nH]c2n(CCC)c1=O | 79.6 | – | –
8 | C#CCn1c(=O)[nH]c2[nH]cnc2c1=O | 552 | 12700 | Displacement [7]: < 10%; Ki [8]: 3080 nM
9 | O=c1[nH]c2nc[nH]c2c(=O)n1CCc1ccccc1 | 408 | 37600 | Ki [8]: 7510 nM
10 | C#CCn1c(=O)c2[nH]cnc2n(C)c1=O | 511 | 5830 | Ratio [2]: 2.7; Ki [8]: 10900 nM; Ki [6]: 33600 nM; Ki [3]: 2150 nM; Ratio [4]: 16
11 | CCn1c(=O)c2nc[nH]c2n(C)c1=O | 1620 | 24700 | Ki [6]: 9780 nM
12 | Cn1c(=O)c2nc(-c3ccccc3C(=O)O)[nH]c2n(C)c1=O | 11100 | – | –
13 | COCn1c(=O)c2c(ncn2C)n(C)c1=O | 14000 | – | –
14 | CCn1c(=O)c2nc[nH]c2n(CC)c1=O | 1770 | – | –
15 | CCCn1c(=O)c2nc(-c3ccc(OCC(=O)O)cc3O)[nH]c2n(CCC)c1=O | 188 | 757 | Ki [6]: 2720 nM
16 | CC(=O)OCCn1cnc2c1c(=O)n(C)c(=O)n2C | 23200 | – | –

Row | Compound | Ki [1] [nM] | Ki [5] [nM] | further results
17 | Cn1cnc2c1c(=O)n(CC#N)c(=O)n2C | 21600 | – | –
18 | Cn1c(=O)c2c(ncn2CCN)n(C)c1=O | 23500 | – | –
19 | C=CCn1cnc2c1c(=O)n(C)c(=O)n2C | 9490 | – | –
20 | CCCn1c(=O)c2[nH]c(-c3ccc(OC)cc3O)nc2n(CCC)c1=O | 46.5 | 97.7 | Ki [6]: 5500 nM
21 | Cn1c(=O)c2c(ncn2Cc2ccccc2)n(C)c1=O | 19400 | – | –
22 | C#CCn1c(=O)c2c(ncn2C)n(C)c1=O | 4130 | – | –
23 | CCCn1c(=O)c2[nH]c(-c3ccc(O)cc3O)nc2n(CCC)c1=O | – | 220 | Ki [6]: 107 nM
24 | CCCn1c(=O)[nH]c2[nH]c(C3CCCC3)nc2c1=O | – | 7.68 | –
25 | Cn1c(=O)c2c(ncn2CCO)n(C)c1=O [ETOFYLLINE] | 17300 | – | –
26 | C=CCn1c(=O)[nH]c2[nH]cnc2c1=O | – | – | Displacement [7]: < 10%
27 | CC(C)CCn1c(=O)c2nc(-c3ccccc3)[nH]c2n(CC(C)C)c1=O | 9890 | – | –
28 | Cn1c(=O)c2c(ncn2CCCl)n(C)c1=O [7-CHLOROETHYLTHEOPHYLLINE] | 1390 | 15200 | Ratio [2]: 2.8; Ki [6]: 4230 nM; Ki [3]: 5390 nM; Ratio [4]: 0.78
29 | CCCn1c(=O)c2nc(-c3c(F)cccc3F)[nH]c2n(CCC)c1=O | 310 | – | –
30 | COc1ccc(-c2nc3c([nH]2)c(=O)n(C)c(=O)n3C)cc1 | 394 | – | –
31 | CCCn1c(=O)c2nc(-c3cccc(O)c3O)[nH]c2n(CCC)c1=O | 125 | 39 | Displacement [7]: < 10%
32 | CCCn1c(=O)c2nc(-c3ccc(NC(C)=O)cc3)[nH]c2n(CCC)c1=O | 36.7 | 39.2 | Displacement [7]: < 10%
